Results collected from several papers.
Target: Dual specificity protein kinase CLK4 (CLK4, Homo sapiens, UniProt Q9HAZ1)

SMILES | read-out | technique | concentration | remaining binding
C[C@@H]1CCN(c2nccc(-c3cnn4ncccc34)n2)C1 | binding |  | 1 µM | 12%
Cc1nc(N2CC[C@@H](O)C2)ncc1-c1cc(C(F)(F)F)cc2[nH]ncc12 | binding | competition with immobilised ligand | 1 µM | 92%
N[C@@H]1CCN(c2nccc(-c3cnn4ncccc34)n2)C1 | binding |  | 1 µM | 25%
O=C(NCCCC1CCCCC1)c1ccc(CNC(=O)c2cnn(-c3ccccc3)c2C(F)(F)F)cc1 | cell-free assay | competition with immobilised ligand | 0.1 µM | 100%
COc1ccnn2ncc(-c3ccnc(N(C)C)n3)c12 | binding |  | 1 µM | 4.2%
COc1cnc(Nc2cccc(S(N)(=O)=O)c2)nc1N1CCN(c2ccccc2)C(=O)C1 | binding | competition with immobilised ligand | 1 µM | 93%
CC1CCCN1c1nccc(-c2cnn3ncccc23)n1 (stereo not shown) | binding |  | 1 µM | 55%
O=C(c1ccc(Nc2nccc(-c3cc4ccccc4s3)n2)cc1)N1CCC(N2CCCC2)CC1 | binding | competition with immobilised ligand | 1 µM | 27%
O=C1NC(c2ccccn2)Sc2ccccc21 (stereo not shown) | cell-free assay | competition with immobilised ligand | 1 µM | 97%
CN(C)c1nccc(-c2cnc3ncccn23)n1 | binding |  | 1 µM | 14%
Cn1cc(Cl)c2c(Oc3c(F)cc(Nc4cc(Cl)nc(N)n4)cc3F)ccnc21 | cell-free assay | competition with immobilised ligand | 0.1 µM | 100%
F[C@@H]1CCN(c2nccc(-c3cnn4ncccc34)n2)C1 | binding |  | 1 µM | 60%
Cc1c(NC(=O)c2cc(C(N)=O)nc3cc(F)ccc23)c(C(F)(F)F)nn1Cc1ccc(C(C)(C)C)cc1 | cell-free assay | competition with immobilised ligand | 1 µM | 100%
CCN1CCN(Cc2ccc(C(=O)Nc3ccc(C)c(Oc4ccc5c(c4)CC(=O)N5)c3)cc2C(F)(F)F)CC1 | binding | competition with immobilised ligand | 1 µM | 94%
O=C(NCCCN1CCOCC1)c1ccc(Nc2ncc(Cl)c(-c3ccc(Cl)s3)n2)cc1 | binding | competition with immobilised ligand | 1 µM | 1.6%
CNC(=O)[C@@H]1CC[C@@H](n2c(-c3ccc4cnccc4c3)nc3ccc(C(=O)NCc4cccc(C(N)=O)c4)cc32)C1 | binding | competition with immobilised ligand | 1 µM | 100%
O=C(Nc1c[nH]nc1C(=O)NC1CCNCC1)c1cc(F)cc(F)c1 | binding | competition with immobilised ligand | 1 µM | 75%
Cc1cnc(Nc2ccc(C(=O)N3CCC(N4CCCC4)CC3)cc2)nc1-c1cc2ccccc2s1 | binding | competition with immobilised ligand | 1 µM | 11%
Cc1c(C(=O)O)cc(-c2ccc(C3CCNCC3)cc2)c2ccc(-c3ccc(C(F)(F)F)cc3)cc12 | binding | competition with immobilised ligand | 1 µM | 100%
Nc1ncc2c(n1)-c1c([nH]c3ccc(C#CC4CC4)cc13)CCCC2 | binding | competition with immobilised ligand | 1 µM | 76%
CNCc1ccccc1-c1csc([C@@H](C)Nc2nc(C)nc3cc(OC)c(OC)cc23)c1 | cell-free assay | competition with immobilised ligand | 1 µM | 100%
c1cncc(-c2cccc(Nc3nccc(NC4CCCCC4)n3)c2)c1 | binding | competition with immobilised ligand | 10 µM | 1%
